Compounds with a hit are over-represented: about 1.6% of the library has one in this group of screens.
PABP FP inh – PABP-poly(A) binding inhibition. P11940. PABP-poly(A) RNA binding, fluorescence polarization. calls only at 35 µM. 290,000 compounds, 1% hits;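 further: calls also rest on retests at 20 µM and on dose response follow-up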
eIF4H FP inh – inhibitors of RNA binding by human eIF4H | Q15056 | inhibition, % at 35 µM | eIF4H fluorescence polarization binding assay | 290,000 compounds, 0.94% hits | AID 2012;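 further: calls also rest on retests at 20 µM and on dose response follow-up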
TCR-CD3 inh – blocks the human TCR-CD3 interaction; AID 651800; inhibition, % at 9.4 µM; TAMRA-labeled TCR probe fluorescence, biochemical; 360,000 compounds, 0.37% hits; in the data active means inhibition above about 19%;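 further: recombinant mutant TCR 2C K166C tagged with TAMRA read by polarization; 0% = receptor in buffer alone and 100% = receptor with positive control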
RBBP9 inhibitor – human RBBP9 hydrolase inhibition. O75884. recombinant RBBP9, FP-Rh probe fluorescence polarization. inhibition, % at 7.94 µM. 220,000 compounds, 0.2% hits. AID 1515;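 active means inhibition above the campaign mean of all tested compounds plus 3 SD, cut at about 14% in these data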;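 further: plate controls were DMSO wells with RBBP9 for no effect and wells lacking RBBP9 protein for full effect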
Target sequence (O75884 whole entry, looked up): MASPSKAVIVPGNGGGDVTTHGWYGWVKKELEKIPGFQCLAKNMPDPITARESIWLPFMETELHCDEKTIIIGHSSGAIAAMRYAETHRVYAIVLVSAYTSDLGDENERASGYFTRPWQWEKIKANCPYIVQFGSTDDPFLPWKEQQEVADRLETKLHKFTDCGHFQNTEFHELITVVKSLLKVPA
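Test system – recombinant human RBBP9 · Input – RBBP9 2.5 µM in dispensing solution, pre-mixing · Medium – Tris buffer pH 8.0, NaCl, Pluronic · Schedule – preincubation 30 min plus labeling 45 min at 25 °C · Measured by – fluorescence polarization · Measure – % inhibition · Controls – DMSO and no-protein wells · Replicates – one well per compound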
MLLE-PAM2 inh – blocks PAM2 peptide binding to the PABP1 MLLE domain; P11940; GST-MLLE / FITC-PAM2 fluorescence polarization; inhibition, % at 20 µM; 360,000 compounds, 0.36% hits; in the data active means inhibition above about 35%, passing the limit was not always enough;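 further: plate controls were DMSO wells with GST-MLLE for no effect and wells lacking GST-MLLE protein for full effect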
* hit, by the source's call; i = inactive; ? = inconclusive; nt = no result given; + = active, no number. Unless noted, how the calls were made is not given here.

SMILES	PABP FP inh	eIF4H FP inh	TCR-CD3 inh	RBBP9 inhibitor	MLLE-PAM2 inh
O=C(O)c1ccccc1NS(=O)(=O)c1cccc(C(F)(F)F)c1	i	9	8	3	7
CC1(c2ccc([N+](=O)[O-])cc2)Nc2ccccc2S1 (stereo not given)	i	1	6	nt	42*
CN1C2C=CC(=O)C1C1C(=O)N(c3ccccc3)C(=O)C12 (stereo not given)	nt	nt	-4	nt	10
COc1ccc(-c2c[n+]3c(n2-c2ccccc2)CCCCC3)cc1	+	?	0	-7	0
Cn1c(=O)oc2cc(S(=O)(=O)Nc3ccc4c(c3)OCCO4)ccc21	+	75*	-2	-6	-10
CCN(CC)c1ccc(C=N/C(C#N)=C(\N)C#N)cc1	+	?	3	-6	-91
O=C(CSc1nc2c(c(=O)n1-c1ccc(Cl)cc1)SCC2)NCc1ccco1	i	4	-2	-8	6
CCCn1c(SCC(=O)N(CC)CC)nnc1-c1ccncc1	i	-4	4	5	10
O=C1/C(=C/C=C/c2ccco2)SC(=S)N1c1ccc(O)cc1	+	80*	10	6	-46
S=C(NCc1ccccn1)Nc1ccc(Br)cc1Cl	i	-4	0	-6	39*
Cc1cc(=O)oc2cc(OCc3ccc(C(=O)OCC(=O)NC4CCS(=O)(=O)C4)cc3)ccc12 (stereo not given)	+	99*	4	2	1
O=C(O)c1ccc2nc(-c3ccco3)c(-c3ccco3)nc2c1	+	98*	-5	2	50*
COc1ccc(S(=O)(=O)N2CCCc3nc(-c4ccccc4)ccc32)cc1	nt	nt	0	nt	nt
CCOc1ccc2[nH]c(=O)c(C(c3nnnn3C3CCCCC3)N3CCN(C)CC3)cc2c1 (stereo not given)	i	-3	-6	-1	-13
Cc1ccc2nc(-c3cccc(Br)c3)c(Cc3cccc(Cl)c3)n2c1	nt	nt	-3	nt	-22
Cc1cc(C)c2nc(-c3ccccn3)cc(C(=O)n3cccn3)c2c1	+	25	-2	-5	-4
C/C(=N\Nc1nc2ccccc2c(=O)n1O)c1ccco1	i	79*	20*	nt	7
O=Cc1coc([B-](F)(F)F)c1	nt	nt	-4	nt	nt
CSc1nc2ccc3nc(NC(=O)c4ccc(C)cc4)sc3c2s1	i	-8	-3	-2	-1
Cc1nc2ccccc2c(=O)n1/N=C/c1ccccc1O	i	3	-8	0	-2
Cc1cccc(OCC(=O)N/N=C/C=C/c2ccco2)c1	i	81*	7	-16	-15
O=C1NC(=O)C2(CCOc3ccc(F)cc32)N1 (stereo not given)	nt	nt	3	nt	nt
CC(C)(C)OC(=O)N1CCC2CCN(S(=O)(=O)c3ccccc3)CC21 (stereo not given)	nt	nt	-3	nt	nt
O=C(O)CSc1cc(NS(=O)(=O)c2ccc(Cl)cc2)c2ccccc2c1O	i	-2	7	nt	40*
COc1cccc(-c2ncn(CCc3ccccc3OC)c2CC(C)C)c1	nt	nt	7	nt	nt
SMILES	PABP FP inh	eIF4H FP inh	TCR-CD3 inh	RBBP9 inhibitor	MLLE-PAM2 inh
O=C(CSc1ncnc2sc3c(c12)CCC3)N1CCOCC1	i	62*	5	nt	12
CCCSc1nnc(N2C(=O)C(O)=C(C(=O)c3ccco3)C2c2ccccc2F)s1 (stereo not given)	+	?	8	nt	19
Nc1nc2cc3c(cc2cc1C(=O)NCCc1c[nH]c2ccccc12)OCO3	nt	nt	-5	nt	nt
O=C(CSc1nc2c(c(=O)n1-c1ccc(F)cc1)SCC2)NCc1ccco1	i	2	-1	-7	45*
O=C(NC1CCCCC1)C(c1ccc(-c2ccccc2)cc1)n1c(=O)c(-c2ccco2)nc2ccccc21 (stereo not given)	nt	nt	-9	nt	nt
COc1ccc(NCc2ccc([N+](=O)[O-])s2)c(OC)c1	+	73*	-8	0	9
C=CCN=C1NC(c2cccc(F)c2)C(C(=O)OC)=C(C)N1Cc1ccccc1C(F)(F)F (stereo not given)	nt	nt	6	nt	nt
CCc1ccc(-c2nc(CSCC(=O)N3CCN(c4ccccn4)CC3)c(C)o2)cc1	i	-10	0	8	39*
COCCCN1CN(Cc2ccccc2)CNC1=S	i	0.6*	-2	-8	-78
O=C(N[C@H](Cc1ccccc1)C(=O)NCc1ccc2c(c1)OCO2)[C@H]1O[C@@H](n2ccc(=O)[nH]c2=O)[C@H](O)[C@@H]1O	nt	nt	3	nt	nt
COc1ccc(C(C)(C)C)cc1N1C(=O)[C@@H]2CSCCS(=O)(=O)N2C1=O	nt	nt	2	nt	nt
C[C@H](CO)N1C[C@H](C)[C@@H](CN(C)C(=O)c2ccc(N3CCN(C)CC3)cc2)OCc2cn(nn2)CCCC1=O	nt	nt	-5	nt	nt
CC(=C1SC(=S)NC1=O)c1ccc(Cl)c(O)c1	nt	nt	-6	nt	nt
CC(=O)O[C@@H]1C=C[C@@H](C#Cc2ccc(C(C)(C)C)cc2)O[C@@H]1COC(=O)NC(C)C	nt	nt	-1	nt	nt
COc1ccc(/C=C/C(=O)NC(=S)Nc2ccc(S(=O)(=O)Nc3nccnc3OC)cc2)cc1	i	-3	2	-2	38*
CN1CC=C2C(C#N)=C(N)C(C#N)(C#N)C(c3cccc(Cl)c3Cl)C2C1 (stereo not given)	i	122*	10	-4	55
CCCCC1=CC2=CC(=O)C(C)(OC(=O)CC)C(=O)C2=CN1CC(C)C (stereo not given)	i	26	4	nt	15
COC(=O)C1=C(C)N(Cc2cccc(C(F)(F)F)c2)C(=NCC2CC2)NC1c1ccccc1 (stereo not given)	nt	nt	4	nt	nt
O=C1NNC(c2ccccc2)=N/C1=C\c1ccco1	+	40	-1	-2	-1
C/C(=N\OCc1nc2ccccc2c(=O)n1/N=C/c1cc([N+](=O)[O-])ccc1O)c1ccccc1	i	21	23*	-2	-30
O=C(Cc1cn(Cc2ccccc2)c2ccccc12)Nc1ccc(Nc2cccnc2)cc1	nt	nt	-8	nt	nt
Cc1ccc(C)n1-c1nccc(-c2cccs2)n1	+	91*	5	0	-6
COc1ccc(-c2c(-c3ccccc3OC)sc3ccccc23)cc1F	nt	nt	0	nt	nt
O=C(O)c1cccc(-n2cccc2/C=C2/NC(=O)N(Cc3ccccc3F)C2=O)c1	+	94*	1	-7	8
NC1=C(Br)C(=O)c2ncccc2C1=O	nt	nt	-1	nt	39*
C[C@H](CO)N1C[C@H](C)[C@@H](CN(C)C(=O)Nc2cccc(C(F)(F)F)c2)OCc2cn(nn2)CCCC1=O	nt	nt	-3	nt	nt
S=c1[nH]nc(-c2ccc(Cl)cc2)n1/N=C/C=C/c1ccco1	+	83*	0	9	-11
CCn1c(SCC(=O)N/N=C/c2c[nH]c3ccccc23)nnc1-c1ccc(Cl)cc1	i	+	8	2	-8
Cc1ccc(S(=O)(=O)NCc2ccc(C(=O)N3CCCC3)cc2)cc1	+	6.8*	0	-9	-1

Assay outcomes deposited in PubChem BioAssay by several laboratories.
